# CHO-K1 Ca ag – M1 agonist counterscreen hit in parental CHO-K1 cells | Fluo-8 calcium fluorescence; scaled to maximal ATP response, vehicle zero | activation, % at 3 µM | hit rate 0.48% among 360,000; in the data active means activation above about 15%;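 further: untransfected CHO-K1 host cells lacking M1 receptor as counterscreen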
# M1 PAM parental – nonselective activator or artifact in parental CHO-K1 calcium assay | ATP EC20, Fluo-8 calcium fluorescence; 0% at ATP EC20, 100% at ATP max | hit rate 0.02% among 360,000 | activation, % at 3 µM;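 active means activation above the run cutoff, the mean activation of all test compounds plus 3 SD, cut at about 40% in these data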;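 further: peak over basal fluorescence ratio in a 140 s read after ATP addition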
# OX1R antag-1 – blocks the human orexin 1 receptor. CHO/OX1R cells, Fluo-8 calcium fluorescence, orexin A. hit rate 0.43% among 330,000. inhibition, % at 5 µM. O43613. AID 434989;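 active means inhibition above its plate's threshold, mean inhibition of all tested compounds on the plate plus 3 SD, cut at about 37% in these data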;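 further: 0% = orexin A challenge wells and 100% = SB-334867-A antagonist wells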
# Target sequence (O43613 whole entry, looked up): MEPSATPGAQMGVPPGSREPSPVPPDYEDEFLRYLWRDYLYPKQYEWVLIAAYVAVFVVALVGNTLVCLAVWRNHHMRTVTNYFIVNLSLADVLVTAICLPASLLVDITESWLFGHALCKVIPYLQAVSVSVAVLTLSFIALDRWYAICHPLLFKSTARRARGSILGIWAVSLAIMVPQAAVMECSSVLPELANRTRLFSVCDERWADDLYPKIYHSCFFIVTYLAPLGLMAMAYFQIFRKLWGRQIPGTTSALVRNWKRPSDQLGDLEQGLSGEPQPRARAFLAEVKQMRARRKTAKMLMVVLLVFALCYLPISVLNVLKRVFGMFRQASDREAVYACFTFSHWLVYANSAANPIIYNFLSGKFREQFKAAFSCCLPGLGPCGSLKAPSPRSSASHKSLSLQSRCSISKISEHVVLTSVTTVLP
# OX1R antag-2 – OX1R (human) antagonism | O43613 | hit rate 1.8% among 330,000 | OX1R-expressing cells, FRET antagonist read-out | inhibition, % at 6.6 µM; in the data active means inhibition mostly above about 38%, no sharp cut-off; inactive means mostly below about 40%;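 further: 0% = agonist challenge alone and 100% = reference antagonist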
# CHO parental Ca – counter-screen for OX1R antagonists: effect in parental CHO cells | hit rate 0.63% among 330,000 | inhibition, % at 5.6 µM | parental CHO-K1, ATP-induced calcium, Fluo-8 fluorescence;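 active means inhibition above that plate's mean sample inhibition plus 3 SD, cut at about 26% in these data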;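 further: 0% = ATP-challenged DMSO wells and 100% = DMSO wells without ATP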
#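 Test system: untransfected parental CHO cell line; also added: ATP stimulus; dosing: 5.6 µM, single dose; signal: calcium-sensitive Fluo-8 fluorescence; measure: percent inhibition of ATP-evoked calcium rise, normalized to controls; benchmarks: low control ATP plus DMSO, high control DMSO only; replication: one well per compound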
# CHO-K1 Ca antag – M1 antagonist counterscreen hit in parental CHO-K1 cells. ATP-induced calcium, Fluo-8 fluorescence. inhibition, % at 3 µM. hit rate 0.6% among 360,000;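 active means inhibition above a per-plate cutoff, the plate's mean sample inhibition plus 3 SD, cut at about 24% in these data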;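 further: 0% = DMSO plus EC80 ATP and 100% = DMSO alone without ATP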
# OX1R HTRF confirm – confirmation of human orexin 1 receptor antagonists, HTRF format | inhibition, % at 6.6 µM | shares compounds with OX1R antag-2 | AID 492964 | hit rate 49% among 1,800 | OX1R-expressing cells, HTRF antagonist assay; in the data active means inhibition above about 55%;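 further: CHO cells expressing OX1R stimulated with orexin A at about EC80; 0% = agonist challenge alone and 100% = reference antagonist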
# CHO-K1 HTRF cnt – counter-screen: parental CHO-K1 HTRF response. inhibition, % at 6.6 µM. parental CHO-K1 cells, HTRF counterscreen. AID 493232. hit rate 48% among 1,800. shares compounds with OX1R antag-2; in the data active means inhibition above about 17%;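 further: 0% = agonist challenge with vehicle and 100% = vehicle alone without agonist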
# Starred values were filed as active, the others as inactive; · = no result shown. Hits are enriched below; roughly 2.9% of the tested compounds scored in any of these assays.
SMILES,CHO-K1 Ca ag,M1 PAM parental,OX1R antag-1,OX1R antag-2,CHO parental Ca,CHO-K1 Ca antag,OX1R HTRF confirm,CHO-K1 HTRF cnt
CSC1=N/C(=C/c2ccc(-n3cncn3)cc2)C(=O)N1,0.3,-14.8,-11.1,85.6*,-3.5,2.1,35.4,25.1*
Oc1nc(Nc2ccc(F)cc2)sc1/C=C1\C=Nc2ccccc21,2.0,6.9,22.9,93.4*,1.9,-2.8,23.4,-0.5
CC(C)N(Cc1nc(-c2ccccc2)no1)C(=O)Cc1ccccc1,3.6,26.0,9.6,78.2*,-14.5,-5.1,51.9,-14.9
COc1cccc2[nH]c(C(=O)NC(C)c3ccccc3)cc12 (stereo not drawn),0.4,-3.1,-18.6,-10.5,-10.3,-1.1,·,·
Oc1cccc(Nc2nc(O)c(/C=C3\C=Nc4ccccc43)s2)c1,8.2,11.0,10.5,18.3,16.6,-6.2,·,·
CC(=O)N(C1=C(N2CCOCC2)C(=O)c2ccccc2C1=O)c1ccc(C(=O)O)cc1,0.7,13.0,-8.7,125.0*,-10.3,-7.7,98.1*,86.0*
O=C(NNC(=O)c1ccc([N+](=O)[O-])o1)c1ccccc1,0.7,-0.9,-4.7,136.0*,-6.8,0.9,58.6*,64.0*
O=C(CNS(=O)(=O)c1cccc2nsnc12)NCCc1ccccc1,0.5,9.3,-9.4,20.7,-10.7,-2.8,·,·
CCOC(=O)c1sc(NC(=O)Nc2ccccc2Cl)cc1C,12.1,-1.4,0.3,78.2*,-6.4,22.0,52.8,8.1
COc1ccc2cc(C(=O)C3CCCN(C(=O)c4cnccn4)C3)ccc2c1 (stereo not drawn),4.3,16.1,-15.0,97.2*,-12.3,-8.1,18.9,-5.7
O=C(O)C1CCN(C(=O)CSc2nc3ccccc3s2)CC1,0.2,-9.5,-17.4,7.6,-9.8,5.2,·,·
CC1CCCCC1NC(=O)CN(C)S(=O)(=O)c1cccc2nsnc12 (stereo not drawn),1.4,2.9,-20.3,83.9*,-4.1,0.8,28.8,24.4*
Cc1ccc(C(=O)NCCCNC(=O)Cc2ccc(Cl)cc2)cn1,-0.2,-7.1,-3.2,15.7,4.5,7.3,·,·
Cc1c(C(=O)NNS(=O)(=O)c2ccccc2)sc(=S)n1C,0.9,16.5,7.1,-1.1,0.8,-2.5,·,·
CC(=O)Nc1ccc(SCC(=O)N(C)CC(=O)Nc2ccccc2Cl)cc1,0.7,7.7,-7.8,2.9,-8.0,0.6,·,·
CCNc1ccc(C(=O)OCC(=O)NC(C)c2ccccc2)cc1[N+](=O)[O-] (stereo not drawn),0.9,-2.0,-10.1,22.1,-7.2,9.2,·,·
Cc1c(=O)n(OCc2ccc(Cl)cc2)c2ccccc2[n+]1[O-],-0.1,-12.9,-24.1,20.9,-4.8,17.6,·,·
CCOC(=O)c1sc(NC(=O)c2ccc(C)s2)cc1C,1.6,13.7,1.6,79.2*,2.9,-2.3,46.1,12.8
Cc1cc(C)n(CC(=O)N/N=C/c2cccs2)n1,0.4,6.1,-16.4,3.4,1.2,-1.9,·,·
CN1C(=O)C(C)(C)c2cc(S(=O)(=O)N3CCCC3C(=O)NCc3ccc(F)cc3)ccc21 (stereo not drawn),0.8,23.5,-28.5,78.5*,-14.9,-3.1,20.2,-3.8
CN(CCO)c1cccc2c1S(=O)(=O)N[C@H](Cc1ccccc1)CO2,0.9,9.9,·,·,·,-11.9,·,·
Cc1noc(C)c1S(=O)(=O)Nc1ccc(O)c2c(=O)cc(-c3ccccc3Cl)oc12,-0.4,-1.8,24.9,85.2*,-7.3,-2.5,93.2*,0.8
COc1ccc(C(=O)C[n+]2ccc(-c3nnc4n3CCC4)cc2)cc1,0.0,-11.8,-8.4,84.8*,-3.6,12.4,64.5*,49.8*
N#C/C(=C\c1ccc2c(c1)OCCO2)C(=O)Nc1nccs1,1.1,-12.8,-12.2,9.2,2.2,12.0,·,·
Cc1noc(/C=C/N(C)C)c1S(=O)(=O)N(C)Cc1ccc(F)cc1,0.0,15.6,-21.3,1.2,-11.3,-1.3,·,·
SMILES,CHO-K1 Ca ag,M1 PAM parental,OX1R antag-1,OX1R antag-2,CHO parental Ca,CHO-K1 Ca antag,OX1R HTRF confirm,CHO-K1 HTRF cnt
CCOC(=O)c1c(COC(=O)c2ccco2)nc2ccccc2[n+]1[O-],0.7,5.3,-13.1,106.8*,-24.4,1.7,52.7,28.2*
Nc1nc(-c2ccc(F)cc2)cc(C(F)(F)F)n1,-0.7,1.4,3.4,5.1,4.5,1.8,·,·
c1ccc2c(N3CCCCCC3)nc(-c3ccncc3)nc2c1,-0.2,24.3,-19.7,88.1*,-50.2,-10.1,40.7,7.6
O=C(CCNS(=O)(=O)c1cccc2nsnc12)N1CCc2ccccc21,0.9,22.2,-20.4,94.7*,-20.8,-16.5,26.0,21.6*
C=CCN(c1ccccc1)S(=O)(=O)c1cccc(C(=O)NCC(c2ccccc2OC)N2CCCC2)c1 (stereo not drawn),-0.6,-10.2,-38.1,29.4,-25.8,-14.3,·,·
NS(=O)(=O)c1ccc(N=Cc2c(O)c3ccccc3oc2=O)cc1,0.2,-12.3,-15.3,77.3*,-4.6,1.8,21.0,-11.3
CCNC(=O)C1CCCN(C(=O)c2c(-c3ccccc3)noc2C)CC1 (stereo not drawn),0.2,7.1,·,·,·,9.7,·,·
CC(C)N(C(=O)Nc1ccc2nsnc2c1)C(C)C,·,·,-15.5,142.9*,-14.9,·,31.2,30.5*
COC(=O)c1cc(S(=O)(=O)N2CCOCC2)c(Cl)cc1N1CCOCC1,0.4,6.5,-8.1,4.7,-0.5,0.1,·,·
N=C1C=CC(=C(c2ccc(N)cc2)c2ccc(N)cc2)C=C1,-0.1,10.0,·,·,·,4.2,·,·
CSCCNC(=O)c1ccc2nc(C3CCCCC3)oc2c1,0.9,25.4,-18.9,-4.0,-5.6,-9.4,·,·
CCN(CC)S(=O)(=O)c1ccc(OC)c(NC(=O)CC2CCCC2)c1,0.7,7.5,-23.3,8.5,-14.5,-18.4,·,·
COc1ccc(-n2cc3ccc([N+](=O)[O-])cc3n2)cc1,3.4,-0.2,-1.4,11.8,8.7,-4.7,·,·
CC1(C)OC2OC3C(CNCCO)OC(c4ccccc4)OC3C2O1 (stereo not drawn),-0.1,5.9,·,·,·,-4.8,·,·
